{"source": "paper PMC2908029", "about": "(Current radiopharmaceuticals, 2010)", "key": {"[1]": {"molecular_target": "5-HT1A receptors", "details": "cited from earlier work"}, "[2]": {"molecular_target": "T1, brain 5-HT1A receptors (Rattus norvegicus, UniProt P19327)", "T1 sequence (P19327 1-422)": "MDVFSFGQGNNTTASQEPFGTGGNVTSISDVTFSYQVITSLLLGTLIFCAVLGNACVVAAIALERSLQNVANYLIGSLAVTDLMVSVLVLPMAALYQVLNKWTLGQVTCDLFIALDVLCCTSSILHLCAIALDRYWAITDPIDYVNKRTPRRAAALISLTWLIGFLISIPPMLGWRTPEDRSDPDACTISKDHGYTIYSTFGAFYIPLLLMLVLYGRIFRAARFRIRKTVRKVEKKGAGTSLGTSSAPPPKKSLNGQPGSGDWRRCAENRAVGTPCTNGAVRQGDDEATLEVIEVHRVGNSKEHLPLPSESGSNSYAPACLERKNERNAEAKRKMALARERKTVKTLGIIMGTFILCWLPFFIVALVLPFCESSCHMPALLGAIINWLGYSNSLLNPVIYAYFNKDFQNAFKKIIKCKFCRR", "test": "PET imaging of [11C]S14506 in rat", "assay_type": "in vivo, Sprague-Dawley rat", "details": "i.v."}, "[3]": {"system": "brain 5-HT1A receptors", "test": "PET imaging of [11C]S14506 in monkey", "assay_type": "in vivo, rhesus monkey"}, "[4]": {"test": "Stability in whole blood", "assay_type": "in vitro ADME", "details": "rat whole blood in vitro, 125 min, room temperature"}, "[5]": {"test": "Plasma protein binding", "assay_type": "in vitro ADME", "details": "rat plasma"}, "[6]": {"test": "Distribution between blood components", "assay_type": "in vitro ADME", "details": "rat, without hematocrit correction", "procedure,_shortened": "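[18F]-labelled test compound (0.8 μCi) added to heparinized rat whole blood (from cardiac puncture) in duplicate tubes and incubated at room temperature for 27 min. Blood centrifuged at 1800 × g for 3 min, plasma separated, and all fractions γ-counted. Percent radioactivity in plasma and in cells reported without hematocrit correction.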"}, "[7]": {"test": "Emergence of radiometabolites in monkey plasma", "assay_type": "in vivo, rhesus monkey", "details": "over the PET study"}, "[8]": {"system": "human 5-HT1A receptors", "details": "recombinant Chinese hamster ovary cells, room temperature; cited from earlier work"}, "[9]": {"system": "brain 5-HT1A receptors", "test": "PET imaging of [18F]S14506 in monkey", "assay_type": "in vivo, rhesus monkey", "details": "absence of radioactivity accumulation in skull"}, "[10]": {"test": "Ex vivo biodistribution and radiometabolite composition of [18F]S14506 in rat", "set-up": "species or system Sprague-Dawley rat"}, "[11]": {"test": "Effect of cyclosporin A on rat plasma and brain levels of [18F]S14506", "assay_type": "in vivo", "details": "30 min after administration"}, "[12]": {"test": "Stability in sodium phosphate buffer", "assay_type": "physicochemical", "details": "sodium phosphate buffer (0.15 M), room temperature, 2.5 h"}}, "note": "Values joined by “and” are separate entries in the source; they are usually repeats but may differ in a detail not shown here. Equal entries are not always repeated.", "data": [{"compound": "COc1ccccc1N1CCN(CCCCn2ncc(=O)n(C)c2=O)CC1", "note": "[[^11C]CUMI-101, [O-methyl-^11C]2-(4-(4-(2-methoxyphenyl)piperazin-1-yl)butyl)-4-methyl-1,2,4-triazine-3,5(2H,4H)dione]", "values": [{"measurement": "Ki", "setting": "[1]; read-out: Ki, 5-HT1A receptor affinity", "result": 0.15, "unit": "nM"}]}, {"compound": "[11CH3]Oc1ccc2cccc(N3CCN(CCNC(=O)c4ccc(F)cc4)CC3)c2c1", "note": "[[^11C]S14506]", "values": [{"measurement": "peak whole brain radioactivity", "setting": "[2]; rat pre-treated with cyclosporin A 25 mg/kg", "result": "~ 310 % SUV"}, {"measurement": "peak whole brain radioactivity", "setting": "[2]; rat pre-treated with cyclosporin A 50 mg/kg", "result": "~ 350 % SUV"}, {"measurement": "peak whole brain radioactivity", "setting": "[2]; rat, baseline, at 2 min", "result": "210 % SUV and ~ 210 % SUV"}, {"measurement": "peak brain radioactivity", "setting": "[3]; monkey pre-treated with tariquidar 4 mg/kg, i.v., 30 min before", "result": "240 % SUV and ~ 240 % SUV"}, {"measurement": "peak whole brain radioactivity", "setting": "[3]; monkey, baseline, i.v., at 7 min", "result": "~ 170 % SUV"}, {"measurement": "unchanged radioligand after incubation with whole blood", "setting": "[4]", "result": "> 99.5", "unit": "%"}, {"measurement": "free in plasma (plasma protein binding)", "setting": "[5]", "result": 0.52, "unit": "%"}, {"measurement": "whole blood distribution to cellular components", "setting": "[6]", "result": 40.9, "unit": "%"}, {"measurement": "whole blood distribution to plasma", "setting": "[6]", "result": 59.1, "unit": "%"}, {"measurement": "maximal share of the second (minor) radiometabolite in plasma radioactivity", "setting": "[7]", "result": "≤ 3.1", "unit": "%"}]}, {"compound": "COc1ccc2cccc(N3CCN(CCNC(=O)c4ccc(F)cc4)CC3)c2c1", "note": "[S14506, 1-[2-(4-fluorobenzoylamino)ethyl]-4-(7-methoxynaphthyl)piperazine, reference compound]", "values": [{"measurement": "time required for a 50% decrease in cerebellar radioactivity", "setting": "[3]; monkey, cerebellar time-activity curves (non-specific binding)", "result": "> 32", "unit": "min"}, {"measurement": "off rate from human 5-HT1A receptors", "setting": "[8]", "result": 0.029, "unit": "min⁻¹"}]}, {"compound": "COc1ccc2cccc(N3CCN(CCNC(=O)c4ccc([18F])cc4)CC3)c2c1", "note": "[[^18F]S14506]", "values": [{"measurement": "radiodefluorination", "setting": "[9]", "result": "not radiodefluorinated"}, {"measurement": "free in plasma (plasma protein binding)", "setting": "[5]", "result": 0.61, "unit": "%"}, {"measurement": "whole blood distribution to cellular components", "setting": "[6]", "result": 25.8, "unit": "%"}, {"measurement": "whole blood distribution to plasma", "setting": "[6]", "result": 74.2, "unit": "%"}, {"measurement": "Composition (%) of radioactivity, Cerebellum", "setting": "[10]; 30 min after administration of [18F]S14506, n = 1 rat", "result": 93.9, "unit": "%"}, {"measurement": "Composition (%) of radioactivity, Remainder of brain", "setting": "[10]; 30 min after administration of [18F]S14506, n = 2 rats", "result": "97.2 ± 0.20", "unit": "%"}, {"measurement": "Composition (%) of radioactivity, Plasma", "setting": "[10]; 30 min after administration of [18F]S14506, n = 3 rats (mean ± SD)", "result": "38.6 ± 0.17", "unit": "%"}, {"measurement": "[18F]S14506 concentration (%SUV), Remainder of brain", "setting": "[11]; Control", "result": 141, "unit": "%SUV"}, {"measurement": "[18F]S14506 concentration (%SUV), Remainder of brain", "setting": "[11]; Cyclosporin A treated (50 mg/kg, i.v.)", "result": 211, "unit": "%SUV"}, {"measurement": "stability to incubation in buffer", "setting": "[12]", "result": "stable"}]}, {"compound": "WAY-100635", "values": [{"measurement": "Kd", "setting": "[1]; read-out: Kd, 5-HT1A receptor affinity", "result": 0.1, "unit": "nM"}]}]}
